20 compounds from ChEMBL document CHEMBL4706530, “Synthesis, inhibitory activity and in silico docking of dual COX/5-LOX inhibitors with quinone and resorcinol core” (Eur J Med Chem, 2020) can be followed below.

Assay [1] has as its target T1, Polyunsaturated fatty acid 5-lipoxygenase (Homo sapiens, UniProt P09917).
T1 sequence (P09917 whole entry): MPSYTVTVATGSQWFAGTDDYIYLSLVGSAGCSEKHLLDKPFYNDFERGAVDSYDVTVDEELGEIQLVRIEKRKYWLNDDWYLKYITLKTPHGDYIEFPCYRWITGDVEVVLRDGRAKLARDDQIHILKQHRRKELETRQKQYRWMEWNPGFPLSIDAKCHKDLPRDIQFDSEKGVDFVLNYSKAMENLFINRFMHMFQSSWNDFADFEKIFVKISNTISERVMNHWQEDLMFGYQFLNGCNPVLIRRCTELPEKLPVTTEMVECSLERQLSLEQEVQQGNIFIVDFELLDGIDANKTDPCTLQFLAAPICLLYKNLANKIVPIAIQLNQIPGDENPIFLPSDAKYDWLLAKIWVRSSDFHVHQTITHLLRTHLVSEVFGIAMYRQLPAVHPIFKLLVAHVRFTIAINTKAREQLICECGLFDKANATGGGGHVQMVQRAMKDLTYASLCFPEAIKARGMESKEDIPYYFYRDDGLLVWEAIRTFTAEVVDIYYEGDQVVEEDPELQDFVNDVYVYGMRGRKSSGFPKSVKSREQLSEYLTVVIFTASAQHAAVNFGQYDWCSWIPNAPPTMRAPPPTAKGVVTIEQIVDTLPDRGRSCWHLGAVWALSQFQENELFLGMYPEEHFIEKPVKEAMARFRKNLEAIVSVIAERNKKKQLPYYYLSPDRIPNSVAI
The experiment in a line: Inhibition of human recombinant 5-LOX assessed as reduction in LTB4 level using 800 uM arachidonic acid as substrate preincubated with enzyme for 10 mins followed by substrate addition and measured after 10 mins by ELISA. The procedure, abridged: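 Human recombinant 5-LOX, 1 unit per reaction, in PBS pH 7.4 containing 1 mM Na2EDTA and 200 µM ATP. Compound in DMSO (DMSO blank) held 10 min at 4°C. CaCl2 added, reaction started with arachidonic acid (800 µM solution) for 10 min at 37°C. Formic acid stop, 1:15 dilution, LTB4 measured by ELISA as % inhibition versus blank. At least three experiments in at least duplicate.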

The target of assay [2] is T2, Prostaglandin G/H synthase 1 (Ovis aries) (UniProt P05979).
T2 sequence (whole entry): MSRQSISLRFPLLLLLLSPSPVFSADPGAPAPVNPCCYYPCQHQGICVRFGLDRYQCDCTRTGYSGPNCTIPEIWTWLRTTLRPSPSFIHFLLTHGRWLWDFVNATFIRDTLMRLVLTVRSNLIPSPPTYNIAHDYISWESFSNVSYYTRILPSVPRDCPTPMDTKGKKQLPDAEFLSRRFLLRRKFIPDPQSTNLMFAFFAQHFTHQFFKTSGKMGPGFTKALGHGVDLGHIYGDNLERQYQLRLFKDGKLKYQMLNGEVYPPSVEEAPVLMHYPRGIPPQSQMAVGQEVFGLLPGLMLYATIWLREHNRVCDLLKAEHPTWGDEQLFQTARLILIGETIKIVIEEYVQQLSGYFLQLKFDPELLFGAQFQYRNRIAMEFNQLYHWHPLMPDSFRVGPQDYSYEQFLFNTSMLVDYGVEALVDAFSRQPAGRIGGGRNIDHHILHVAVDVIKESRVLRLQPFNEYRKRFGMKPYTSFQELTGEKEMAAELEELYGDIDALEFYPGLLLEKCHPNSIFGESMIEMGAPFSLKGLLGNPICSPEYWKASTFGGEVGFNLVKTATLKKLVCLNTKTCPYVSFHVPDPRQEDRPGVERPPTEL
Briefly: Inhibition of ovine COX-1 assessed as reduction in PGE2 level using 10 uM arachidonic acid as substrate at 20 uM preincubated with enzyme for 5 mins followed by substrate addition and measured after 20 mins by ELISA relative to control. As to conditions: time 25.0 min. The procedure, abridged: (§1)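 Enzyme in 100 mM Tris pH 8.0 with 5 µM porcine hematin, 18 mM L-epinephrine and 50 µM Na2EDTA. Compound in DMSO (DMSO blank) 5 min at room temperature. Arachidonic acid (10 µM) added, 20 min at 37°C. Stopped with 10% formic acid, diluted 1:15, PGE2 measured by ELISA at 405 nm as % inhibition versus blank. At least three experiments in at least duplicate. Non-active below 50% inhibition at 20 µM.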

Assay [3] concerns the target T3, Prostaglandin G/H synthase 2 (Homo sapiens) (UniProt P35354).
T3 sequence (whole entry): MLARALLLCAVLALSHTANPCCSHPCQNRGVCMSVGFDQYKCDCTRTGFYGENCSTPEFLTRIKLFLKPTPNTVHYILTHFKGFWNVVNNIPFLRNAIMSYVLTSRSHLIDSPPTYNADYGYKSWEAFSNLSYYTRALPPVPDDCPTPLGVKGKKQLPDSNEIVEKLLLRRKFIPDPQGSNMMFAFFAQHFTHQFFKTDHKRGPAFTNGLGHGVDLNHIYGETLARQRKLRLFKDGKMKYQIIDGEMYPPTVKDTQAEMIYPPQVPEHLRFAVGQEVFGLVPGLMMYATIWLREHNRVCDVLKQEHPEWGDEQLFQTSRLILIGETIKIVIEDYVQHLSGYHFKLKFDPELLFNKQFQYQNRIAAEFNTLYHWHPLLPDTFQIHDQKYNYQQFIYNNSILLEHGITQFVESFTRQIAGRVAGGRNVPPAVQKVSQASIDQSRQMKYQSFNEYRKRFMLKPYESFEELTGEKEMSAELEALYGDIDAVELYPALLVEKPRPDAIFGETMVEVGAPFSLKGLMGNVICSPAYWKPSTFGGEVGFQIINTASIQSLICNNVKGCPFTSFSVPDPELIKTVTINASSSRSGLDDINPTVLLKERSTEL
Briefly: Inhibition of human recombinant COX-2 assessed as reduction in PGE2 level using 10 uM arachidonic acid as substrate at 20 uM preincubated with enzyme for 5 mins followed by substrate addition and measured after 20 mins by ELISA relative to control. As to conditions: time 25.0 min. The procedure, abridged:
as §1

Assay [4] concerns the target T4, Prostaglandin G/H synthase 1 (Ovis aries, UniProt P05979).
T4 sequence (P05979 whole entry): T2 sequence (whole entry)
Briefly: Inhibition of ovine COX-1 assessed as reduction in PGE2 level using 10 uM arachidonic acid as substrate preincubated with enzyme for 5 mins followed by substrate addition and measured after 20 mins by ELISA. The procedure, abridged:
as §1

The target of assay [5] is T5, Prostaglandin G/H synthase 2 (Homo sapiens, UniProt P35354).
T5 sequence (P35354 whole entry): T3 sequence (whole entry)
Briefly: Inhibition of human recombinant COX-2 assessed as reduction in PGE2 level using 10 uM arachidonic acid as substrate preincubated with enzyme for 5 mins followed by substrate addition and measured after 20 mins by ELISA.

Assay [6] can be described thus: Selectivity index, ratio of IC50 for ovine COX-1 to IC50 for human recombinant COX-2.
The nature of assay [7]: Antioxidant activity assessed as radical scavenging activity measured after 30 mins by DPPH assay. It is filed as functional. The procedure, abridged: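 Test compounds in methanol, two-fold serial dilution to final 3.125–400 µM, incubated 30 min with DPPH in methanol (stated final […]) at room temperature in the dark. Absorbance read at 517 nm. Trolox and L-ascorbic acid served as positive references. Activity expressed as EC50.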

In assay [8] the target is T6, Polyunsaturated fatty acid 5-lipoxygenase (Homo sapiens) (UniProt P09917).
T6 sequence (whole entry): T1 sequence (P09917 whole entry)
The experiment in a line: Inhibition of human recombinant 5-LOX assessed as reduction in LTB4 level using 800 uM arachidonic acid as substrate at 5 uM preincubated with enzyme for 10 mins followed by substrate addition and measured after 10 mins by ELISA relative to control. The note with it: time 20.0 min. The gist of the method: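 Human recombinant 5-LOX, 1 unit per reaction, in PBS pH 7.4 containing 1 mM Na2EDTA and 200 µM ATP. Compound in DMSO (DMSO blank) held 10 min at 4°C. CaCl2 added, reaction started with arachidonic acid (800 µM solution) for 10 min at 37°C. Formic acid stop, 1:15 dilution, LTB4 measured by ELISA as % inhibition versus blank. At least three experiments in at least duplicate. Non-active cutoff below 50% inhibition at 5 µM.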

Regarding `CCCCCc1cc(OC(C)=O)cc(OC)c1OC(C)=O`, in assay [1], the IC50 is 1090 nM. Further, the inhibition in assay [2] and in assay [3] was below 50% in each case.

With `COc1cc(O)cc(Br)c1O`, the IC50 in assay [1] came to 1140 nM; in assay [4], 6110 nM; in assay [5] it was 4810 nM. Moreover, the Ratio IC50 in assay [6] is 1.27.

Consider `O=C1O[C@H]([C@@H](O)CO)C(O)=C1O` [ASCORBIC ACID], for which, in assay [7], the EC50 amounted to 31100 nM.

On to `CCCCCCCCCCCc1cc(O)cc(OC)c1O`, for which the IC50 was 280 nM in assay [1], 1070 nM in assay [4] and 550 nM in assay [5]. Besides, in assay [6], the Ratio IC50 turned out to be 1.95.

Turning to `COC1=CC(=O)C=C(Br)C1OC(C)=O` (stereo not drawn), the half-inhibitory concentration (IC50) in assay [1] came to 170 nM. Besides, the EC50 in assay [7] turned out to be 45600 nM. The inhibition in assay [2] and in assay [3] was below 50% each time.

For the compound `CCCCCCCCCCCCCCCC1=CC(=O)C=C(OC)C1=O`, the values for the IC50 in assay [1] and in assay [5] were 790 nM and 8970 nM, respectively. Moreover, the inhibition in assay [2] is below 50%.

As to `CCCCCc1cc(O)cc(OC)c1O`, the IC50 in assay [1] was 940 nM. Moreover, the inhibition in assay [2] and in assay [3] was below 50% in each case.

Consider `CCCCCc1cccc(OC)c1O`, for which the results for the IC50 in assay [1], in assay [4] and in assay [5] were 3720 nM, 5420 nM and 4650 nM, respectively. Also, in assay [6], the Ratio IC50 stood at 1.17.

Take `CCCCCCCCCCCCCCCc1cc(O)cc(O)c1` [CARDOL]: the IC50 in assay [4] worked out at 5610 nM; in assay [5], 2360 nM. Further, in assay [8], the inhibition was below 50%. Besides, the Ratio IC50 in assay [6] came to 2.38.

On to `CCCCCCCCCCCCCc1cc(OC(C)=O)cc(OC)c1OC(C)=O`, for which the IC50 in assay [1] turned out to be 1020 nM. Moreover, the inhibition in assay [2] and in assay [3] was below 50% in each case.

For `Cc1c(C)c2c(c(C)c1O)CCC(C)(C(=O)O)O2` (stereo not drawn) [TROLOX], the EC50 in assay [7] was found to be 32500 nM.

Turning to `CCCCCC1=CC(=O)C=C(OC)C1=O` [Primin], the IC50 in assay [1] is 1370 nM; in assay [4] it was 18900 nM; in assay [5], 1900 nM. In addition, the Ratio IC50 in assay [6] is 9.96.

For the compound `CCCCCCCCCCCCCc1cc(O)cc(O)c1`, the IC50 was 2380 nM in assay [4] and 2740 nM in assay [5]. In addition, the inhibition in assay [8] is below 50%. In addition, the Ratio IC50 in assay [6] was 0.87.

In the case of `COC1=CC(=O)C=C(Br)C1=O`, the values for the IC50 in assay [1], in assay [4] and in assay [5] were 1670 nM, 15600 nM and 4480 nM, respectively. Moreover, the Ratio IC50 in assay [6] was 3.47.

With `CCCCCCCCCCCCCC1=CC(=O)C=C(OC)C1=O`, the IC50 in assay [1] turned out to be 1050 nM; in assay [4], 250 nM; in assay [5], 880 nM.

Consider `CCCCCCCCCCCCCc1cc(O)cc(OC)c1O`, for which the IC50 was determined as 1490 nM in assay [1], 3380 nM in assay [4] and 1550 nM in assay [5]. Also, the Ratio IC50 in assay [6] was 2.18.

In the case of `CCCCCc1cc(O)cc(OC)c1`, the inhibition in assay [8] and in assay [2] was below 50% each time. Moreover, the IC50 in assay [5] is 15900 nM.

Regarding `CCCCCCCCCCCCCCCc1cc(O)cc(OC)c1O`, the values for the IC50 in assay [1], in assay [4] and in assay [5] were 140 nM, 2650 nM and 2710 nM, respectively. Moreover, the Ratio IC50 in assay [6] was determined as 0.98.

For the compound `CCCCCc1cc(O)cc(O)c1` [WHILE OLIVETOL], the IC50 in assay [4] was 13600 nM; in assay [5] it was 17300 nM. For the same compound, in assay [8], the inhibition is below 50%. Besides, in assay [6], the Ratio IC50 was 0.79.

Consider `CCCCCC1=CC(=O)C=C(OC)C1=N`, for which the IC50 turned out to be 1010 nM in assay [1], 15800 nM in assay [4] and 5820 nM in assay [5]. In assay [6], the Ratio IC50 amounted to 2.71.
